Assay results taken from ChEMBL document CHEMBL1765028 (Bioorg Med Chem, 2011).
The source made the active and inactive calls. The rule behind the calls is not given here.

Assays:
L6 = test: Cytotoxicity against rat L6 cells; format: cell-based
Procedure, shortened: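 Cultured L6 rat myoblast cells were used to measure IC50 cytotoxicity.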

[1] = tested on: Trypanosoma brucei rhodesiense; test: Antiparasitic activity against Trypanosoma brucei rhodesiense STIB900; format: functional, organism-based
Procedure, shortened: (§1)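 Compounds tested in vitro as hydrochloride salts against Plasmodium falciparum K1 or Trypanosoma brucei rhodesiense STIB900.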

[2] = Selectivity index, ratio of IC50 for rat L6 cells to IC50 for Trypanosoma brucei rhodesiense STIB900; format: toxicity, cell-based; conditions: L6 cells versus Trypanosoma brucei rhodesiense STIB900, read-out: Ratio IC50
Procedure, shortened: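 Selectivity index is IC50 for L6 rat myoblasts divided by IC50 for T. b. rhodesiense STIB900. Both IC50s were measured in vitro.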

Plasmodium falciparum = test: Antiparasitic activity against Plasmodium falciparum K1; format: functional, organism-based; procedure, shortened: as §1
[3] = Selectivity index, ratio of IC50 for rat L6 cells to IC50 for Plasmodium falciparum K1; format: toxicity, cell-based; conditions: L6 cells versus Plasmodium falciparum K1, read-out: Ratio IC50
Procedure, shortened: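 Selectivity index is IC50 for L6 rat myoblasts divided by IC50 for P. falciparum K1. Both IC50s were measured in vitro.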

[4] = tested on: Trypanosoma brucei rhodesiense; test: Antiparasitic activity against Trypanosoma brucei rhodesiense STIB900 infected in mouse assessed as cured at 5 mg/kg, ip for 4 days; format: functional, organism-based; set-up: dose 5 mg/kg
Procedure, shortened: (§2)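 Acute STIB900 mouse model. Hydrochloride salts were given intraperitoneally at 5 mg/kg/day on four consecutive days. Cure is the number of mice surviving and parasite-free on day 60. Relapse is the mean day parasitemia reappears.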

[5] = tested on: Trypanosoma brucei rhodesiense; test: Antiparasitic activity against Trypanosoma brucei rhodesiense STIB900 infected in mouse assessed as mean relapse day of parasitemia at 5 mg/kg, ip for 4 days; format: functional; conditions: route intraperitoneal; procedure, shortened: as §2
[6] = tested on: Poly(dA-dT)oligonucleotide

SMILES	IC50 (L6)	IC50 [1]	selectivity ratio [2]	IC50 (Plasmodium falciparum)	selectivity ratio [3]	Activity [4]	Activity [5]	ΔTm [6]
Cl.Cl.Cn1c(-c2ccc(C(=N)N)cc2)nc2cc(-c3ccc(C(=N)N)cc3)ccc21	> 169000 nM	15 nM	> 11300	1.3 nM	> 130000	inactive	11 days	11.2 °C
Cl.Cl.N=C(N)c1ccc(-c2ccc3[nH]c(-c4ccc(C(=N)N)cc4)nc3c2)cc1	62400 nM	4 nM	15600	3.7 nM	16900	inactive	18 days	> 27 °C
N=C(N)c1ccc(-c2ccc(-c3nc4ccc(C(=N)N)cc4[nH]3)cc2)cc1	17000 nM	7.7 nM	–	0.5 nM	34000	–	–	> 27 °C
Cl.Cl.N=C(N)c1ccc(-c2ccc3cc(-c4ccc(C(=N)N)cc4)[nH]c3c2)cc1	3400 nM	3 nM	1130	5.2 nM	653	inactive	20 days	> 27 °C
Cl.Cl.N=C(N)c1ccc(-c2ccc3[nH]c(-c4ccc(C(=N)N)cc4)cc3c2)cc1	6700 nM	3 nM	2330	5.7 nM	1180	–	20 days	23.7 °C
Cl.Cl.N=C(N)c1ccc(-c2ccc3cc(-c4cc(C(=N)N)ccn4)[nH]c3c2)cc1	11600 nM	5 nM	2320	18 nM	644	–	24 days	> 27 °C
N=C(N)c1ccc(-c2ccc(-c3ccc(C(=N)N)cc3)o2)cc1 [FURAMIDINE]	–	–	–	–	–	–	20 days	–
Cl.Cl.N=C(N)c1ccc(-c2ccc3cc(-c4ccc(C(=N)N)s4)[nH]c3c2)cc1	2200 nM	4 nM	550	11.1 nM	198	–	17 days	> 27 °C
N=C(N)c1ccc(OCCCCCOc2ccc(C(=N)N)cc2)cc1 [PENTAMIDINE]	46000 nM	–	–	–	–	–	20 days	–
Cl.Cl.N=C(N)c1ccc(-c2ccc3[nH]c(-c4ccc(C(=N)N)s4)cc3c2)cc1	9900 nM	2 nM	4950	7.1 nM	1390	–	17 days	25.5 °C
N=C(N)c1ccc(-c2cc3ccc(C(=N)N)cc3[nH]2)cc1 [DAPI]	–	18 nM	48	–	–	–	17 days	> 27 °C
Cl.Cl.N=C(N)c1ccc(-c2ccc3nc(-c4ccc(C(=N)N)cc4)n(O)c3c2)cc1	124000 nM	484 nM	256	18 nM	6890	inactive	8 days	12.2 °C
Cl.Cl.N=C(N)c1ccc(-c2ccc3cc(-c4ccc(C(=N)N)o4)[nH]c3c2)cc1	9200 nM	17 nM	541	12.5 nM	736	inactive	18 days	24.9 °C
N=C(N)c1ccc(-c2ccc(-c3cc4ccc(C(=N)N)cc4[nH]3)cc2)cc1	10500 nM	2 nM	–	3.3 nM	–	–	–	> 27 °C
Cl.Cl.N=C(N)c1ccc(-c2ccc3cc(-c4cnccc4C(=N)N)[nH]c3c2)cc1	2600 nM	4 nM	650	9.8 nM	265	–	24 days	> 27 °C
